# Test results as given in publication PMC3230563 (International Journal of Nanomedicine, 2011).
# How the values were obtained:
# [1] = system: rat; details: oral, no reference given; cited from earlier work
# [2] = In vivo pharmacokinetics in rats; parameters: species or system Male Wistar rats; details: for half-life: T1/2, rat; for Tmax: Tmax average
# Summary of the method: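 Fasted (12 h) male Wistar rats under 0.5% isoflurane received 200 μg/kg in isotonic solution by tail-vein bolus (n = 4). Serial intracardiac blood went into 0.109 M citrate from 2 min to 24 h, and plasma was stored at −20°C. Concentration came from an anti-Xa chromogenic calibration curve, with over-range samples diluted in human normal plasma. Noncompartmental PK used trapezoidal AUC; bioavailability was the dose-corrected oral/IV AUC ratio.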
# [3] = male, Wistar, rat, plasma, iv, 200 ug/kg
# [4] = male, Wistar, rat, plasma, iv, 200 ug/kg, IV bolus
# [5] = male, Wistar, rat, plasma, po, 5 mg/kg
# [6] = male, Wistar, rat, plasma, po, 5 mg/kg, 5 mg/kg Fp
# [7] = male, Wistar, rat, plasma, sc, 200 ug/kg
# [8] = rat, IV bolus, 200 μg/kg, listed as IV Fp solution
smiles,measurement,setting,value
"CCCCCCCCCCCCCCCC[N+](C)(C)C [CTAB, hexadecyltrimethyl ammonium bromide]",LD50,[1],410 mg/kg
"CO[C@H]1O[C@H](COS(=O)(=O)O)[C@@H](O[C@@H]2O[C@@H](C(=O)O)[C@@H](O[C@H]3O[C@H](COS(=O)(=O)O)[C@@H](O[C@@H]4O[C@H](C(=O)O)[C@@H](O[C@H]5O[C@H](COS(=O)(=O)O)[C@@H](O)[C@H](O)[C@H]5NS(=O)(=O)O)[C@H](O)[C@H]4O)[C@H](OS(=O)(=O)O)[C@H]3NS(=O)(=O)O)[C@H](O)[C@H]2OS(=O)(=O)O)[C@H](O)[C@H]1NS(=O)(=O)O [Fp, fondaparinux]",AUC(0-inf),[2]; [3],2300 ng·h/mL
same,Cmax,[2]; [3],1420 ± 120 ng/mL
same,bioavailability,"[2]; male, Wistar, rat, plasma, iv, 200 ug/kg, Absolute bioavailability, IV bolus, 200 μg/kg (reference)",100%
same,MRT,"[2]; male, Wistar, rat, plasma, iv, 200 ug/kg, MRT, IV bolus",1.17 h
same,half-life,[2]; [4],1.8 h
same,Tmax,[2]; [4],0.0333 h
same,AUC(0-inf),[2]; [5],812 ng·h/mL
same,Cmax,[2]; [5],60 ± 20 ng/mL
same,MRT,"[2]; male, Wistar, rat, plasma, po, 5 mg/kg, MRT, 5 mg/kg Fp",1.36 h
same,half-life,[2]; [6],0.862 ± 0.607 h
same,Tmax,[2]; [6],2 h
same,AUC(0-inf),[2]; [7],2570 ng·h/mL
same,Cmax,[2]; [7],836 ± 190 ng/mL
same,MRT,"[2]; male, Wistar, rat, plasma, sc, 200 ug/kg, MRT",3.87 h
same,half-life,[2]; [7],1.47 ± 1.4 h
same,Tmax,[2]; [7],≤ 1 h
same,anti-Xa level in rat plasma,"[2]; oral Fp solution alone, 0.5, 2 mg/kg, limit of quantification 0.01 μg/mL",below the limit of quantification
same,Clearance,"[2]; rat, IV bolus, 200 μg/kg",490.52 ± 14.74 µL/min
same,MRT,[2]; [8],1.8028 ± 0.4345 h
same,T1/2,[2]; [8],1.175 ± 0.2938 h
same,Clearance,"[2]; rat, SC, 200 μg/kg",493.89 ± 5.478 µL/min
same,Absolute bioavailability,"[2]; rat, SC, 200 μg/kg, dose corrected AUC versus IV, listed as SC Fp solution",115.84 ± 17.92 (4) %
same,Tmax average,"[2]; rat, SC, 200 μg/kg, listed as SC Fp solution",1 h
same,Clearance,"[2]; rat, oral, 5 mg/kg Fp",455.43 ± 14.51 µL/min
"CCCCCCCCCCCCCCCCCCN [SA, stearylamine]",LD50,[1],1395 mg/kg
